Data: ChEMBL document CHEMBL1146601, “Antileishmanial ring-substituted ether phospholipids” (J Med Chem, 2003)

Key:
Leishmania infantum = test: In vitro anti-leishmanial activity against promastigote cultures of Leishmania infantum MON 235; assay type: functional, organism-based
How it was run: (§1)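 Promastigotes (L. donovani MHOM/IN/80/DD8/LEM 703; L. infantum MHOM/TN/80/IPT1/LEM 235) grown in RPMI 1640 with 10% FCS, L-glutamine and antibiotics at 26 °C. Seeded at 5 × 10^5 cells/mL with 3-fold medium dilutions of a 9.625 mM DMSO solution, 72 h at 26 °C. MTT added for 3 h; SDS/2-propanol stop; A550 (ref 620 nm). IC50 by Hills method.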

Leishmania donovani = test: In vitro anti-leishmanial activity against promastigote cultures of Leishmania donovani MON 703; assay type: functional, organism-based; how it was run: as §1

SMILES	IC50 (Leishmania infantum)	IC50 (Leishmania donovani)
C[N+](C)(C)CCOP(=O)([O-])OCCCCCCCCCCCC1C2CC3CC(C2)CC1C3 (centres undefined)	5.97 µM	2.88 µM
C[N+]1(CCOP(=O)([O-])OCCOc2ccc3ccccc3c2)CCCCC1	> 100 µM	> 100 µM
C[N+]1(CCOP(=O)([O-])OCCOc2ccccc2)CCOCC1	> 100 µM	> 100 µM
C[N+]1(CCOP(=O)([O-])OCCCCCCOc2ccccc2)CCOCC1	> 100 µM	> 100 µM
C[N+]1(CCOP(=O)([O-])Oc2ccc(C34CC5CC(CC(C5)C3)C4)cc2)CCOCC1	> 100 µM	> 100 µM
C[N+](C)(C)CCOP(=O)([O-])OCCCCCC1C2CC3CC(C2)CC1C3 (centres undefined)	> 100 µM	4.02 µM
C[N+](C)(C)CCOP(=O)([O-])OCCOc1ccc2ccccc2c1	> 100 µM	> 100 µM
C[N+](C)(C)CCOP(=O)([O-])OCCCCCCOc1ccccc1	> 100 µM	> 100 µM
CCCCCCCCCCCCCCC1CCC(OCCOP(=O)([O-])OCC[N+](C)(C)C)CC1 (centres undefined)	23.3 µM	23.7 µM
C[N+](C)(C)CCOP(=O)([O-])OCCOc1ccccc1	> 100 µM	> 100 µM
C[N+](C)(C)CCOP(=O)([O-])OCC12CC3CC(CC(C3)C1)C2	> 100 µM	> 100 µM
CCCCCCCCCCCCCCCCOP(=O)([O-])OCC[N+](C)(C)C [MILTEFOSINE]	22.6 µM	23.7 µM
